EBV gp42 block: blocks Epstein-Barr virus glycoprotein 42 binding; Fluorescence polarization binding assay, mP read-out; inhibition, % (tested at 21.74 µM); 0.42% of 220,000 active; in the data active means inhibition above about 50%
Target sequence (Q1HVG2 whole entry, looked up): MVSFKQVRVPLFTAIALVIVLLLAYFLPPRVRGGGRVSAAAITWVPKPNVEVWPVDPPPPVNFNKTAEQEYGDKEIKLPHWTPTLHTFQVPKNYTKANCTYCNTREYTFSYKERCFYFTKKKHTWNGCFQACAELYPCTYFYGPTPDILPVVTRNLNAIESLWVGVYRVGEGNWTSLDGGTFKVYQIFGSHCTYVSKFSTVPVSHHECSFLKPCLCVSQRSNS
CHOP inh: inhibitors of CHOP induction in ER stress response | CHO-K1 CHOP-promoter luciferase, tunicamycin-induced, 15-18 h | inhibition, % at 10 µM | 3.8% of 220,000 active;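 active means compounds that reduced the stress-induced luciferase reporter signal by more than about 70% of percent inhibition, limit read from the data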;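 further: 0% = tunicamycin plus vehicle and 100% = wells without tunicamycin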
NR3A LBD binder: NR3A (human) ligand-binding domain modulation | 2.5% of 340,000 active | Tm shift relative to glycine control, % at 25 µM | AID 1259313 | NR3A LBD differential scanning fluorimetry, Tm shift; 0% = protein alone, 100% = glycine-bound protein;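 active means melting temperature shift of at least 10% of the positive control shift, at one fixed dose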
MPTP block: inhibitors of mitochondrial permeability transition pore | isolated mouse mitochondria, Ca2+ swelling absorbance, 30 min | inhibition, % at 10 µM | 1.4% of 360,000 active;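 active means inhibition of 50% or more, scaled per plate between neutral and stimulator controls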;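 further: 0% = DMSO wells given calcium and 100% = 1 mM EGTA wells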
WT yeast gro inh: growth inhibition of WT yeast, mitochondrial fusion screen. mitochondrial fusion phenotypic screen, WT strain. inhibition, % at 10 µM. 2.1% of 190,000 active; in the data active means inhibition above about 58%; tested in S. cerevisiae
TbMetRS inhib: Trypanosoma brucei MetRS inhibition | inhibition, % at 11.9 µM | 0.4% of 360,000 active | purified T. brucei MetRS, ATP depletion, Kinase-Glo luminescence;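 active means inhibition above a per-plate cutoff of the control wells' mean inhibition plus 3 SD, cut at about 5.5% in these data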;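 further: 0% = DMSO wells median and 100% = median of wells with control inhibitor compound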
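Material: T. brucei methionyl-tRNA synthetase, purified; reagent: substrates ATP, L-methionine and bulk Escherichia coli tRNA; dosing: 11.9 µM single point; timing: 15 min plus 2 h at 25 °C; detection: luminescence of leftover ATP; evaluation: % inhibition; control set: DMSO-only wells as low control; replicates: singlicate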
Rh123 counter: mitochondrial membrane potential, counter-screen; shares compounds with MPTP block; isolated mitochondria, Rhodamine 123 fluorescence; inhibition, % at 10 µM; 78% of 5,000 active; in the data active means inhibition above about 22%;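 further: 0% = DMSO vehicle and 100% = positive control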
MPTP abs DR: dose response confirmation of mitochondrial permeability transition pore inhibitors; 58% of 780 active; IC50, µM; isolated mitochondria swelling, absorbance; shares compounds with MPTP block; in the data active means IC50 below about 20 µM
MPTP cs DR: MPTP inhibitor counter-screen activity, dose response. shares compounds with MPTP block. isolated mitochondria counterscreen, fluorescence read-out. IC50, µM. 49% of 780 active. AID 651564; in the data active means IC50 below about 80 µM
Starred values were filed as active, the others as inactive; i = inactive; x = no result shown. Shown are actives, neighbours in structure and some others; about 6.4% of the full set was active somewhere.

SMILES	EBV gp42 block	CHOP inh	NR3A LBD binder	MPTP block	WT yeast gro inh	TbMetRS inhib	Rh123 counter	others
Cc1ccc(/C=C/c2ccc(=O)n(Cc3ccc(Cl)cc3Cl)n2)cc1	-25	37	-2	3	-6	-2	x
Nc1ncc2c(n1)-c1ccccc1CC2	-1	21	0	1	-2	0	x
CC1CCN(C(=O)CCC(=O)Nc2nnc(C3CCCCC3)s2)CC1	x	x	0	1	x	0	x
CN1CCN(/N=C/c2ccc(Cl)c(Cl)c2)CC1	1	0	-2	90*	7	0	-4
CCOc1ccc(CN(C)c2ccc(S(=O)(=O)N3CCN(C)CC3)cc2[N+](=O)[O-])cc1OC	x	x	3	55*	x	0	93*
CN1CCCC1CCOC(C)(c1ccccc1)c1ccc(Cl)cc1 (stereo not drawn)	x	1	-3	81*	x	-1	-11	MPTP abs DR=6.1*;MPTP cs DR=>80
Cc1cc(C)cc(OCC(O)CN2CCC(CN3C(=O)c4cccc5cccc(c45)C3=O)CC2)c1 (stereo not drawn)	x	x	-3	98*	x	0	100*
Cc1nonc1CN(C)C(=O)c1cc(COc2ccc(F)cc2Cl)on1	x	x	1	0	x	0	x
N#Cc1c(N)nc(Sc2ccc(Cl)cc2)c(C#N)c1-c1ccccc1Cl	-8	28	-9	76*	x	3	56*
Nc1ncc(Br)cc1S(=O)(=O)Nc1cc(C(F)(F)F)cc(C(F)(F)F)c1	x	x	9	85*	x	1	85*
Cc1cc(C(=O)COC(=O)Cc2n[nH]c(=O)c3ccccc23)c(C)n1-c1cccc(C(F)(F)F)c1	-10	69	-5	17	49	0	x
O=C(CSc1n[nH]c(-c2ccccc2O)n1)NC1CCCCC1	x	x	-1	1	x	0	x
Cc1ccc(S(=O)(=O)N(C)C)cc1NC(=S)NCc1ccco1	-8	18	-1	-2	4	-1	x
Cc1cccc(Nc2nnc(SCc3cn4ccsc4n3)s2)c1	5	20	-4	76*	x	1	-1	MPTP abs DR=>100;MPTP cs DR=>80
S=C(NCC1CCCCC1)Nc1ccc(Oc2ccccc2)cc1	-15	73*	16*	86*	77*	-1	86*
CSc1ccccc1CNc1nc(NCC2CC2)nc2ccsc12	x	x	x	91*	x	1	102*
O=C(Nc1nc(-c2cccc([N+](=O)[O-])c2)cs1)C(c1ccccc1)c1ccccc1	-8	28	-1	4	37	-1	x
CC1(C)SC(=S)N(NC(=O)Nc2ccccc2)C1N(O)C(=O)Nc1cccc2ccccc12 (stereo not drawn)	-11	48	21*	72*	4	0	69*
O=[N+]([O-])c1ccc(-c2c(O)c3ccccc3c3nc4ccccc4nc23)cc1	-9	60	-4	74*	13	0	37*
COc1cccc(C(=O)Nc2cccc(OC(C)=O)c2)c1	-3	-14	3	0	-4	-1	x
CC(=O)CSc1nnc(-c2ccc3c(c2)OCO3)o1	-16	-16	3	-1	-14	-1	x
CC(=O)c1ccc(NC(=S)NC(C)CCc2ccccc2)cc1 (stereo not drawn)	2	9	1	89*	35	-1	93*
Cc1cc(=O)oc(C)c1C(=O)N1CCN(Cc2ccc3c(c2)OCO3)CC1	-23	4	0	2	7	0	x
O=C(Nc1cccc(Cl)c1)Nc1nccs1	-10	-22	31*	72*	4	1	92*
O=C(Nc1ccncc1)c1cccc(S(=O)(=O)N2CCc3ccccc32)c1	x	x	-2	96*	x	-1	94*
SMILES	EBV gp42 block	CHOP inh	NR3A LBD binder	MPTP block	WT yeast gro inh	TbMetRS inhib	Rh123 counter	others
CCC(=O)Nc1ccc(Cl)c(NC(=S)NC(=O)COc2ccccc2)c1	-12	1	-9	2	-11	0	x
COc1ccc2nc3cc(Cl)ccc3c(Nc3cc(C(C)C)c(O)cc3C)c2c1	15	10	-7	84*	x	1	109*
CC(C)(C)c1ccc(C(=O)C2CCCN(C(=O)c3ccccn3)C2)cc1 (stereo not drawn)	x	x	0	70*	x	0	93*
O=C(N/N=C/C1C(c2ccccc2)C1(Cl)Cl)c1cccc(Cl)c1 (stereo not drawn)	3	23	-5	75*	44	0	80*
CC(C)c1noc2ncc(C(=O)c3cc(Cl)cc(Cl)c3O)cc12	-26	9	-2	94*	16	-1	105*
Cn1nc(-c2ccc(Cl)cc2)cc1NC(=O)Nc1ccccc1	-1	-1	26*	70*	x	0	69*
CC(=O)c1cccc(NC(=O)N[C@@H](CC(C)C)C(=O)O)c1	3	1	3	-1	1	-1	x
CC1CCC(C(C)C)C(OCC(O)CNC(C)c2ccccc2)C1 (stereo not drawn)	-1	93*	0	77*	67*	-1	25*
CCCCNc1c(-c2ccc(Sc3ccc(OC)cc3)cc2)nc2cc(C)ccn12	x	x	-34	60*	x	0	97*
CN1CCC(=C2c3ccccc3Sc3ccccc32)CC1	x	x	0	92*	x	0	-9	MPTP abs DR=7.3*;MPTP cs DR=>80
CCOc1ccccc1N1CCN(C(=O)c2cc3c(C)cc(C)cc3[nH]2)CC1	x	x	-1	2	x	-1	x
COc1ccc(NS(=O)(=O)c2ccc(O)c(NC(=O)c3ccc(S(=O)(=O)N4CCCC4)cc3)c2)cc1	-13	9	4	13	x	0	x
O=C(N/N=C1\CC2CC=CC12)c1ccc(Br)cc1 (stereo not drawn)	-26	-12	-1	-2	-29	0	x
Fc1cccc(NC(=S)NCc2ccc(Cl)cc2)c1	-14	39	-1	96*	54	0	89*
Cc1c(NC(=O)C2(c3ccccc3)CCOCC2)c(=O)n(-c2ccccc2)n1C	-16	-10	-1	-2	14	-1	x
Cc1nn(C)c(C(=O)NCc2ccc(Cl)cc2)c1Cl	0	70	-2	93*	-10	0	86*
CC(C)COc1ccc(CNC(=S)NCc2ccccc2)cc1	-5	50	5	53*	69*	-1	82*
Cc1cc(=O)oc2cc(OCC(=O)NC3CCN(Cc4ccccc4)CC3)c(Cl)cc12	x	x	0	-1	x	-1	x
Cc1cc(C)n(C(=O)/C(C#N)=N/Nc2cc(Cl)cc(Cl)c2)n1	0	35	4	103*	85*	0	94*
FC(F)Oc1ccc(NC(=S)NCc2ccccc2)cc1	-19	5	4	79*	0	0	81*
Cc1cncn1CCc1nc2c3ccccc3nc(SCC(=O)Nc3cccc(Cl)c3)n2n1	-1	31	-6	1	20	0	x
O=[N+]([O-])c1ccc(NN=C(Oc2ccccc2)c2ccc([N+](=O)[O-])cc2)cc1	x	x	x	22	x	0	x
